# Assay results from different studies.
# Target: Serine/threonine-protein kinase 4 (STK4, Homo sapiens, UniProt Q13043)
# Residues used in one study (Q13043 1-487): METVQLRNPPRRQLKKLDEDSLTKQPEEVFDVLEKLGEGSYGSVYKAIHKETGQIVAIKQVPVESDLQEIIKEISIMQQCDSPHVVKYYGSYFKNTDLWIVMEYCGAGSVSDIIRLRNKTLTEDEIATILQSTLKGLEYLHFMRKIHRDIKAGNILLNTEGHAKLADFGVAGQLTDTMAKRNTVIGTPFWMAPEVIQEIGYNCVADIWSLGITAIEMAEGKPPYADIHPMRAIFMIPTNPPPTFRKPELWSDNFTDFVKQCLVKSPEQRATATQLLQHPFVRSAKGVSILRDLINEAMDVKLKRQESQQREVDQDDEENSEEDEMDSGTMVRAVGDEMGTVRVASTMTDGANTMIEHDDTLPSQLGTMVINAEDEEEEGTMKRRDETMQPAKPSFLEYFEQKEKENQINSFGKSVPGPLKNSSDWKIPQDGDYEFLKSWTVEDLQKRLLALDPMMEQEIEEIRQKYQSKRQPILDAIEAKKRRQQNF
SMILES,test,setting,remaining binding [%]
CN(CCCC(F)(F)F)c1nccc(-c2cnn3ncccc23)n1,binding,1 µM,89
COc1ncc2cc3ccccc3nc2c1C#N,"cell-free assay, competition with immobilised ligand",5 µM,96
c1cnn2ncc(-c3ccnc(N4CCC45COC5)n3)c2c1,binding,1 µM,89
Cc1cnc(Nc2ccc(C(=O)N3CCC(N4CCCC4)CC3)cc2)nc1-c1cc2ccccc2s1,"binding, competition with immobilised ligand",1 µM,100
N#CC1(c2ccccn2)CCN(Cc2cc(C(=O)N3CCCC3)c(=O)n3ccccc23)CC1,"cell-free assay, competition with immobilised ligand",1 µM,88
FC(F)(F)Oc1cccc(-c2cnc3ccc(-c4ccncc4)nn23)c1,"cell-free assay, competition with immobilised ligand",5 µM,100
CS(=O)(=O)c1cc(C2(NC(=O)c3cncc4c3cnn4-c3ccc(F)cc3)CC2)ccn1,"cell-free assay, competition with immobilised ligand",1 µM,77
CCN1CCN(Cc2ccc(C(=O)Nc3ccc(C)c(Oc4ccc5c(c4)CC(=O)N5)c3)cc2C(F)(F)F)CC1,"binding, competition with immobilised ligand",1 µM,100
O=C(c1ccc(Nc2ncc(Cl)c(-c3cc4ccccc4s3)n2)cc1)N1CCC(N2CCCC2)CC1,"binding, competition with immobilised ligand",1 µM,100
C[C@H]1CCN(c2nccc(-c3cnn4ncccc34)n2)C1,binding,1 µM,82
CCC(=O)N[C@H]1CC[C@@H](C(=O)N(C)c2ccc(-c3nc4ccccc4o3)cc2)C1,"cell-free assay, competition with immobilised ligand",1 µM,100
CN(C)c1nccc(-c2cnc3ncccn23)n1,binding,1 µM,88
COc1cnc(Nc2cccc(S(N)(=O)=O)c2)nc1N1CCN(c2ccccc2)CC1,"binding, competition with immobilised ligand",1 µM,100
O=C(c1ccc(Nc2nccc(-c3cc4ccccc4s3)n2)cc1)N1CCC(N2CCCC2)CC1,"binding, competition with immobilised ligand",1 µM,100
COc1cccc(CNC(=O)c2nc3scc(COCc4ccc(C(=O)O)cc4)c3c(=O)[nH]2)c1,"cell-free assay, competition with immobilised ligand",1 µM,75
O=C(NCC1CCOCC1)c1n[nH]cc1NC(=O)c1c(F)cccc1F,"binding, competition with immobilised ligand",1 µM,100
Cc1c[nH]c2nccc(Oc3c(F)cc(Nc4cc(Cl)nc(N)n4)cc3F)c12,"cell-free assay, competition with immobilised ligand",0.1 µM,100
F[C@@H]1CCN(c2nccc(-c3cnn4ncccc34)n2)C1,binding,1 µM,91
CCCOc1ccc([C@@H]2[C@@H](C(=O)O)[C@H](c3ccc4c(c3)OCO4)CN2CC(=O)Nc2c(CC)cccc2CC)cc1,"cell-free assay, competition with immobilised ligand",1 µM,95
N[C@H]1CCN(c2nccc(-c3cnn4ncccc34)n2)C1,binding,1 µM,100
